Tests used:
Homo sapiens [1] = species: Homo sapiens; assay: In vitro hydrolytic rate constant determined in human blood; format: ADME
In short: (§1)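 Compounds were placed in human blood, and samples were withdrawn over time. Each sample was mixed at once with ice-cold acetonitrile and centrifuged. The supernatant was analysed by reverse-phase C18 HPLC with variable-wavelength UV detection. Disappearance was treated as pseudo-first-order. Values are the mean of at least four runs ± SE of the mean.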

Homo sapiens [2] = species: Homo sapiens; assay: (§2) Half life period determined in human blood; format: ADME, organism-based; settings: in vitro; in short: as §1
[3] = as §2; format: ADME, organism-based; in short: as §1

Row | SMILES | K (Homo sapiens [1]) | T1/2 (Homo sapiens [2]) | half-life ([3]; human blood) | half-life [3]
1 | COC(=O)CCc1ccc(OCC(O)CNC(C)C)cc1 (centres undefined) [ESMOLOL] | 0.0033 min⁻¹ | 210 min | – | –
2 | CC(C)NCC(O)COc1ccc(CC(=O)OC2CC3CCC2C3)cc1 (stereo in doubt; 3f) | 0.02 min⁻¹ | – | 34.6 min | –
3 | CC(C)NCC(O)COc1ccc(CC(=O)OCC(=O)OC2CCCCC2)cc1 (centres undefined) | 0.154 min⁻¹ | – | 4.5 min | –
4 | CC(C)NCC(O)COc1ccc(CC(=O)OC2CC3CCC2(C)C3(C)C)cc1 (centres undefined) | 0.0009 min⁻¹ | – | 770 min | –

More lines, now with the values ahead:

Row | K (Homo sapiens [1]) | T1/2 (Homo sapiens [2]) | half-life ([3]; human blood) | half-life [3] | SMILES
5 | 35000 min⁻¹ | 19.8 min | – | – | CC(C)NCC(O)COc1ccc(CC(=O)OC2CC3CCC2C3)cc1 (stereo in doubt; 3e)
6 | 0.1 min⁻¹ | – | – | 6.9 min | CC(C)NCC(O)COc1ccc(CC(=O)OCCC23CC4CC(CC(C4)C2)C3)cc1 (centres undefined) [ADAPROLOL]
7 | 0.015 min⁻¹ | – | 46.2 min | – | CC(C)NCC(O)COc1ccc(CC(=O)OCC23CC4CC(CC(C4)C2)C3)cc1 (centres undefined)

From ChEMBL document CHEMBL1124188, “Soft drugs. 7. Soft beta-blockers for systemic and ophthalmic use” (J Med Chem, 1988)
